Reference: publication PMC5698725 (Chemistry (Weinheim an Der Bergstrasse, Germany), 2017)

Legend:
[1] = High-throughput metabolic stability assay, human liver microsomes; assay type: in vitro ADME; settings: predicted from in vitro metabolic stability
Summary of the method: (§1)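 Predicted hepatic metabolic clearance from a high-throughput metabolic stability assay. Systems: pooled human, rat or mouse liver microsomes, or freshly harvested rat hepatocytes. Output is predicted blood clearance (CLb) in L h−1 kg−1.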

[2] = system: freshly harvested rat hepatocytes (rHep); experiment: High-throughput metabolic stability assay, rat hepatocytes; assay type: in vitro ADME; settings: predicted from in vitro metabolic stability
Summary of the method: as §1

[3] = High-throughput metabolic stability assay, rat liver microsomes; assay type: in vitro ADME; settings: predicted from in vitro metabolic stability
Summary of the method: as §1

Hydrolytic stability = assay type: physicochemical
Summary of the method: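 Test compound stirred for 24 hours in buffers: pH 2.0 and pH 4.5 citrate, pH 6.5 and pH 7.4 phosphate-buffered saline, pH 8.0 sodium borate. Hydrolytic stability is expressed as percent test compound recovered at 24 h.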

[4] = Bidirectional Caco2 permeability assay; assay type: in vitro ADME; settings: human, Caco-2
Caco2 = experiment: Bidirectional Caco2 permeability assay; assay type: in vitro ADME; settings: Caco2, P app B–A/P app A–B
[5] = High-throughput metabolic stability assay, mouse liver microsomes; assay type: in vitro ADME; settings: predicted from in vitro metabolic stability
Summary of the method: as §1

N=S(=O)(c1ccccc1)N1CCCCC1 (stereo not shown) [2 a, 1 ‐(S‐Phenylsulfonimidoyl)piperidine]
CLb hLMs (predicted blood clearance) [1]: 0.67 mL/min/kg | CLb rHep (predicted blood clearance) [2]: 60 mL/min/kg | CLb rLMs (predicted blood clearance) [3]: 50 mL/min/kg | Recovered test compound (hydrolytic stability) (Hydrolytic stability; all tested pH values (2.0–8.0), 24 hours with stirring): 100% | recovery at 24 h (Hydrolytic stability; citrate buffer, pH 2): 100% | recovery at 24 h (Hydrolytic stability; citrate buffer, pH 4.5): 100% | recovery at 24 h (Hydrolytic stability; phosphate-buffered saline, pH 6.5): 100% | recovery at 24 h (Hydrolytic stability; phosphate-buffered saline, pH 7.4): 100% | recovery at 24 h (Hydrolytic stability; sodium borate buffer, pH 8): 100% | Papp A→B [4]: 37.8 ×10⁻⁶ cm/s | efflux ratio [4]: 0.59 | efflux ratio (Caco2): no evidence of efflux | CLb mLMs (predicted blood clearance) [5]: 18.3 mL/min/kg
